Read-outs that look alike come from different tables or passages of the source.
Tests used:
Format in all cases: binding
[1] = target: T1, human thrombus (Homo sapiens, UniProt P00488); test: Autoradiography of ex vivo human thrombus sections with blocking; conditions: human explanted thrombus sections; 5 μM co-incubated
T1 sequence (P00488 39-732 limits assumed): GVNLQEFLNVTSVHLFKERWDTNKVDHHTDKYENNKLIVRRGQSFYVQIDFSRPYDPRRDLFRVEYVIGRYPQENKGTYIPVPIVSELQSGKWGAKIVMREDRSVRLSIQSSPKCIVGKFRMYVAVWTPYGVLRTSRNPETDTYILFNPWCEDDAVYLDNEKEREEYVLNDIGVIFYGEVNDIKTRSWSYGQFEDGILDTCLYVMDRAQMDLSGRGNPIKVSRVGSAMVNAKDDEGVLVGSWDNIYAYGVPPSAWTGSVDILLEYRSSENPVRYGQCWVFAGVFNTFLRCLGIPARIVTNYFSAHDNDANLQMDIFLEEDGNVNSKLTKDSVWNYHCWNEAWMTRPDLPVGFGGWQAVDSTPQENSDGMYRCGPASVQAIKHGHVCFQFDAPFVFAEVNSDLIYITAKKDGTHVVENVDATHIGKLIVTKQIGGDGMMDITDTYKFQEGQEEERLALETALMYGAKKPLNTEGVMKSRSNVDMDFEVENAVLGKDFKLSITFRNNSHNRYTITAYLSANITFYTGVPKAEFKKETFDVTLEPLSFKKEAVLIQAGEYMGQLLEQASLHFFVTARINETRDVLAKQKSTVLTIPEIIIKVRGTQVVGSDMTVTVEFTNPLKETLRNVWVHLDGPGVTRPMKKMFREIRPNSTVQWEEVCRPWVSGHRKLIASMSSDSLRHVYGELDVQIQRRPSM
How it was run: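 Paraffin-embedded cross-sections of ex vivo human thrombi (n = 3) were de-paraffinised, rehydrated and incubated 2 h at 37°C with 18F-tracer alone or co-incubated with unlabelled tracer, scrambled peptide or iodoacetamide (each 5 μM), in quadruplicate. Slides were washed twice in phosphate buffer, air-dried and exposed to a phosphor screen. Equal ROIs gave greyscale pixel intensity; %SB = tracer-only minus inhibitor-section activity.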

[2] = target: T2, rodent carotid thrombus (Rattus norvegicus, UniProt O08619); conditions: rodent explanted thrombus sections; 5 μM co-incubated
T2 sequence (O08619 39-732 limits assumed): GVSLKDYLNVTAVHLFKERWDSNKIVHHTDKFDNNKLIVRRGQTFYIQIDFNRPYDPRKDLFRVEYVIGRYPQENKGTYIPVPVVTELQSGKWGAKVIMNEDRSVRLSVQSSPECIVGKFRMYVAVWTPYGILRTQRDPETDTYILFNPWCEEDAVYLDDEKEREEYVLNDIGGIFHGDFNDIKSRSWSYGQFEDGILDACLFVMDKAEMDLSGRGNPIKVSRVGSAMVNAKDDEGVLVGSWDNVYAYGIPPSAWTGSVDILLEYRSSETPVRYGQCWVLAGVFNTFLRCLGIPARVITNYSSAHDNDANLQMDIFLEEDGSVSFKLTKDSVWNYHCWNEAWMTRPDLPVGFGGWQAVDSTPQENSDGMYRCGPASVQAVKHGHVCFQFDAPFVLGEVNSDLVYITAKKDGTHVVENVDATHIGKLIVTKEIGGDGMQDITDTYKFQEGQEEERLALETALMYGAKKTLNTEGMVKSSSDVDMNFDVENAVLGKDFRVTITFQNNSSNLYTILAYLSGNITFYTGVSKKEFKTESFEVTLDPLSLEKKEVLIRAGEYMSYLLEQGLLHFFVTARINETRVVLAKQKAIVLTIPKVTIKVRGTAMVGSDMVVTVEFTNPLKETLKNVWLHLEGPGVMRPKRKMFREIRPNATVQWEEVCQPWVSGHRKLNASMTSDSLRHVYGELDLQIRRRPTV
How it was run: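 Thrombosed left common carotid (ferric chloride model) was harvested from one rat after sacrifice. Sections were de-paraffinised, rehydrated and incubated 2 h at 37°C with 18F-tracer alone or with 5 μM unlabelled tracer, scrambled peptide or iodoacetamide. They were then washed, dried and exposed to a phosphor screen. Greyscale intensity was read in equal ROIs; %SB = tracer-only minus inhibitor sections.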

[3] = target: T3, Factor XIIIa (Homo sapiens, UniProt P00488); conditions: co-infusion of iodoacetamide 10 mg/mL, n = 10
T3 sequence (P00488 39-732 limits assumed): T1 sequence (P00488 39-732 limits assumed)
How it was run: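 Native blood from healthy male volunteers was pumped at 10 mL/min for 5 min through three 37°C chambers over porcine aortic strips (intima removed), at 212 s−1 (low shear) or 1690 s−1 (high shear), then flushed with saline. Tracer was infused at 4.6 ± 0.5 MBq/mL, or 5.5 ± 0.9 MBq/mL with 10 mg/mL iodoacetamide. Strips were scanned by NanoPET/CT; equal thrombus VOIs (kBq/mL) were divided by infused MBq.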

NC(=O)CI [iodoacetamide, Iodoacetamide]
Effect on 18F-ENC2015 uptake (autoradiography) [1]: no effect | Effect on 18F-ENC2015 uptake (autoradiography) [2]: no effect | Reduction of 18F-ENC2015 thrombus binding ([3]; high shear thrombi): 87% | Reduction of 18F-ENC2015 thrombus binding ([3]; low shear thrombi): 88%

Source: publication PMC7237957 (European Heart Journal Cardiovascular Imaging, 2019)
